The values below come from ChEMBL document CHEMBL1155054, “Synthesis, biological evaluation and molecular modelling of N-heterocyclic dipeptide aldehydes as selective calpain inhibitors” (Bioorg Med Chem, 2008).

The term IC50 denotes the concentration that inhibits the measured activity by half. High values mean weaker potency, low ones greater potency.

Assay [1] is described as follows: Inhibition of ovine CAPN2. Also on record: species or system Ovis aries. The gist of the method:
(§1)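 o-CAPN1 or o-CAPN2 partially purified from sheep lung by hydrophobic and ion-exchange chromatography, diluted in 20 mM MOPS, 2 mM EGTA, 2 mM EDTA, 0.5% β-mercaptoethanol pH 7.5. Substrate 0.0005% BODIPY-FL casein in 10 mM CaCl2; inhibitor in DMSO (2% total).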

Assay [2] can be described thus: Inhibition of ovine CAPN1. Also on record: species or system Ovis aries. Put shortly:
as §1

The next assay concerns Lens of camera-type eye. The assay can be described thus: Protection against calcium-induced cataract in ovine lens assessed as reduction in loss of transparency at 10 uM after 44 hrs relative to control. The class given is functional, tissue-based. The following applies: Ovis aries.
In assay [3] the target is T1, Calpain-2 catalytic subunit (Sus scrofa, UniProt P43367).
T1 sequence (P43367 whole entry): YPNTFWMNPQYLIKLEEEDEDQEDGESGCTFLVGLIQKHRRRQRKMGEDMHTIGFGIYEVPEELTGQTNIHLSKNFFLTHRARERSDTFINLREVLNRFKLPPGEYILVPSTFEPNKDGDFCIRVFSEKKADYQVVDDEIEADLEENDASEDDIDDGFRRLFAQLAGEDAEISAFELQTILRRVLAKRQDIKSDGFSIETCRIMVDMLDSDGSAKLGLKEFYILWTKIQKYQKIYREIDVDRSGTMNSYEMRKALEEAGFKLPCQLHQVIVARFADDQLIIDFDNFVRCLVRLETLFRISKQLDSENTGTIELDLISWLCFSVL
In words: Inhibition of pig CAPN2.

In assay [4] the target is T2, Calpain-1 catalytic subunit (Sus scrofa, UniProt P35750).
T2 sequence (P35750 whole entry): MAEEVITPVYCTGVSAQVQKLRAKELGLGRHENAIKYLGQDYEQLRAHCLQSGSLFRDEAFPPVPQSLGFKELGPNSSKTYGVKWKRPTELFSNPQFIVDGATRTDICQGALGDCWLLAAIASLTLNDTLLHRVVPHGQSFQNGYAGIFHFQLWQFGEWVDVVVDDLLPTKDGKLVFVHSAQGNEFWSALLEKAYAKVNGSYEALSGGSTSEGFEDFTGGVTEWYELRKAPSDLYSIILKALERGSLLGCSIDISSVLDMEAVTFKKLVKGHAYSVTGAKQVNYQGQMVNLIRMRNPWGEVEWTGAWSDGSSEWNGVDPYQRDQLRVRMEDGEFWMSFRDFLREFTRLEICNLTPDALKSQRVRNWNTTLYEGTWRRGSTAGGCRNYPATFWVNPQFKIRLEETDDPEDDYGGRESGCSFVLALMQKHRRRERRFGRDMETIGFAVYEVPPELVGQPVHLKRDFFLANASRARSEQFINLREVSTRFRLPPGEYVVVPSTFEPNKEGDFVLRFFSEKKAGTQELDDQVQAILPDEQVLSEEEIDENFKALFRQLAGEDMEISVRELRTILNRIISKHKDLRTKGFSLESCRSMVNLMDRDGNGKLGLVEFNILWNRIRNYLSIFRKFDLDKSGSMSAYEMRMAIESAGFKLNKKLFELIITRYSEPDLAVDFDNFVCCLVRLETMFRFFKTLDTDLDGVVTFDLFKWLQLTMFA

Assay [5] deals with T3, Calpain-2 catalytic subunit (Homo sapiens, UniProt P17655).
T3 sequence (P17655 whole entry): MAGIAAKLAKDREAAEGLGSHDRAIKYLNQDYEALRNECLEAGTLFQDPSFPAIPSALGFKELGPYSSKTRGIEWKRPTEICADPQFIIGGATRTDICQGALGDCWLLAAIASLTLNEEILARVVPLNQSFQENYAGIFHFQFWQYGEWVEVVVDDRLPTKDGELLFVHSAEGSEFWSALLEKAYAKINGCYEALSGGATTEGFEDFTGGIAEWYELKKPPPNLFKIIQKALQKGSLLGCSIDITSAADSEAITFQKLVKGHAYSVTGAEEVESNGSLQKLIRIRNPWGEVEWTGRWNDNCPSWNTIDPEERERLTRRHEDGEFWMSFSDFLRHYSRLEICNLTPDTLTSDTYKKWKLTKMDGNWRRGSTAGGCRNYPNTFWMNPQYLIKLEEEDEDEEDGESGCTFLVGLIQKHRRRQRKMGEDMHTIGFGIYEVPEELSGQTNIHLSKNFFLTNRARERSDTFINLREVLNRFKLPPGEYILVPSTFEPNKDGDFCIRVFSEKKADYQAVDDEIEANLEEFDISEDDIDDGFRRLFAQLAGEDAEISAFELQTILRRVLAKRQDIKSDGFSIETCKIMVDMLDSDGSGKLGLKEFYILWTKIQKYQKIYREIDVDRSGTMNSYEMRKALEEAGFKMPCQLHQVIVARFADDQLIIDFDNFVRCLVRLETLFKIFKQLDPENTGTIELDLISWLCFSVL
In words: Inhibition of human CAPN2.

Active and inactive are the calls of the source. No cut-off for these calls is given here. Residues, ends and D or L forms follow the SMILES beside them. *: point of attachment. Cbz = O=C(OCc1ccccc1)*

In the case of `CC(C)C[C@@H](C=O)NC(=O)[C@@H](NC(=O)c1ccc(C=O)s1)C(C)C`, the figures for the IC50 in assay [1] and in assay [2] were 85 nM and 440 nM, respectively.
Regarding `CC(C)C[C@@H](C=O)NC(=O)[C@@H](NC(=O)c1cccs1)C(C)C`, the IC50 in assay [1] amounted to 100 nM; in assay [2], 680 nM.
On to `CC(C)C[C@@H](C=O)NC(=O)[C@@H](NC(=O)c1ccc(C=O)o1)C(C)C`, for which the IC50 in assay [1] was 100 nM; in assay [2] it was 960 nM.
As to `COC(=O)c1ccc(C(=O)N[C@H](C(=O)N[C@H](C=O)CC(C)C)C(C)C)[nH]1`, the IC50 in assay [1] came to 140 nM; in assay [2], 290 nM.
In the same order, the values of `CC(C)C[C@@H](C=O)NC(=O)[C@@H](NC(=O)c1ccc[nH]1)C(C)C` are 315 nM and 650 nM.
For the molecule `CC(C)C[C@@H](C=O)NC(=O)[C@@H](NC(=O)c1ccc(C=O)n1C)C(C)C`, the IC50 in assay [1] and in assay [2] was 150 nM throughout.
As for `CC(C)C[C@@H](C=O)NC(=O)[C@@H](NC(=O)c1ccc(C=O)[nH]1)C(C)C`, in the assay on Lens of camera-type eye, the outcome was Active. For the same molecule, the IC50 in assay [1] was determined as 25 nM; in assay [2], 290 nM.
Regarding `Cc1ccc(C(=O)N[C@H](C(=O)N[C@H](C=O)CC(C)C)C(C)C)[nH]1`, the IC50 in assay [1] was found to be 110 nM; in assay [2] it was 340 nM.
As for `CC(C)C[C@@H](C=O)NC(=O)[C@@H](NS(=O)(=O)c1ccc(F)cc1)C(C)C`, the IC50 in assay [3] turned out to be 78 nM; in assay [4] it was 7.5 nM.
Take `CC(C)C[C@@H](C=O)NC(=O)[C@@H](NC(=O)c1ccco1)C(C)C`: the IC50 in assay [1] is 135 nM; in assay [2], 790 nM.
For the molecule `CC(C)[C@H](NC(=O)OCc1ccccc1)C(=O)N[C@H](C=O)Cc1ccccc1` (Cbz-Val-Phe-aldehyde), half-maximal inhibition in assay [5] (IC50) was put at 350 nM.
As for `CC(C)C[C@@H](C=O)NC(=O)[C@@H](NC(=O)c1cc(C=O)c[nH]1)C(C)C`, the IC50 in assay [1] came out at 100 nM; in assay [2] it was 530 nM.
